{"data": "Measured values of several laboratories", "target": "Ephrin type-B receptor 6 (EPHB6, Homo sapiens, UniProt O15197)", "One construct used (O15197 32-1021)": "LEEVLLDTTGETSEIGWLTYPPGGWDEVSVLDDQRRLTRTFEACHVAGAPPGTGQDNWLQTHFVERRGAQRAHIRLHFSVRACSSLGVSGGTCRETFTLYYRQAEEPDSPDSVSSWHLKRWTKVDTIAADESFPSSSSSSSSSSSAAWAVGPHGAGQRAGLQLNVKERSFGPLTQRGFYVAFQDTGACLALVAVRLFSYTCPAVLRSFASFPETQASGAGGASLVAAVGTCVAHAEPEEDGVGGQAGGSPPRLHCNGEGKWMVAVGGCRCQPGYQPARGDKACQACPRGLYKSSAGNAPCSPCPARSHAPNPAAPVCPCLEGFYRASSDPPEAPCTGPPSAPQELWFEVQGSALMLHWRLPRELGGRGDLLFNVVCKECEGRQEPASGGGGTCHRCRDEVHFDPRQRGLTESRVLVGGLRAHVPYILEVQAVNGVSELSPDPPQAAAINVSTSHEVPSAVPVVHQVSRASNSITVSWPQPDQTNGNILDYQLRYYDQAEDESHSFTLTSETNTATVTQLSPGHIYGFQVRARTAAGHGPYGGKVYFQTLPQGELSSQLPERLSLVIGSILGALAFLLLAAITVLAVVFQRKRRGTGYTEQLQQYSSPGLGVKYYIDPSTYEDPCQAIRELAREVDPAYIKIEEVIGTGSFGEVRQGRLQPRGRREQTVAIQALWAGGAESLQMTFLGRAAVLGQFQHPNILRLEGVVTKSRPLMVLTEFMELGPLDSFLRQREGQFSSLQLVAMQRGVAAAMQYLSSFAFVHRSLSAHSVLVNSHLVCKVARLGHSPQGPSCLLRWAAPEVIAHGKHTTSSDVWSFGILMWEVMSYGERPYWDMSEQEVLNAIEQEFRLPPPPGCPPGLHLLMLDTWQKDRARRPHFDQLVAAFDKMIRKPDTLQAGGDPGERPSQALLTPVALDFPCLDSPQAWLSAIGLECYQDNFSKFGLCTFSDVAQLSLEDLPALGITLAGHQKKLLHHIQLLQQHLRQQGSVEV", "note": "Each line is one published result; the experiments were not run side by side."}
{"Structure (SMILES)": "O=C(c1ccc(Nc2nccc(-c3cc4ccccc4s3)n2)cc1)N1CCC(N2CCCC2)CC1", "observed": "binding", "method": "competition with immobilised ligand", "concentration": "1 µM", "remaining binding": "2.5%"}
{"Structure (SMILES)": "CN(c1ccnc(CNc2nc(Nc3ccc4c(c3)CC(=O)N4)ncc2C(F)(F)F)n1)S(C)(=O)=O", "observed": "cell-free assay", "method": "competition with immobilised ligand", "concentration": "1 µM", "remaining binding": "54%"}
{"Structure (SMILES)": "O=C(NCCCN1CCOCC1)c1ccc(Nc2ncc(Cl)c(-c3ccc(Cl)s3)n2)cc1", "observed": "binding", "method": "competition with immobilised ligand", "concentration": "1 µM", "remaining binding": "13%"}
{"Structure (SMILES)": "COc1ccnn2ncc(-c3ccnc(N(C)C)n3)c12", "observed": "binding", "concentration": "1 µM", "remaining binding": "27%"}
{"Structure (SMILES)": "C[C@@H](c1ccc(-n2cnc3c(N)ncnc32)cc1)N1CCc2nn(C)c(Cc3ccccc3)c2C1=O", "observed": "binding", "method": "competition with immobilised ligand", "concentration": "0.1 µM", "remaining binding": "51%"}
{"Structure (SMILES)": "C[C@H](NC(=O)c1cnc2n1[C@](C)(Cc1ccc(C#N)cc1)C(=O)N2c1cc(Cl)c(F)c(Cl)c1)C(=O)NC1(c2ccccn2)CC1", "observed": "cell-free assay", "method": "competition with immobilised ligand", "concentration": "1 µM", "remaining binding": "100%"}
{"Structure (SMILES)": "COc1cnc(Nc2cccc(S(N)(=O)=O)c2)nc1N1CCN(c2ccccc2)C(=O)C1", "observed": "binding", "method": "competition with immobilised ligand", "concentration": "1 µM", "remaining binding": "90%"}
{"Structure (SMILES)": "CC(=O)N1CCC(c2ccc(C(=O)NC3=NCCN3)cc2C(F)(F)F)CC1", "observed": "cell-free assay", "method": "competition with immobilised ligand", "concentration": "1 µM", "remaining binding": "100%"}
{"Structure (SMILES)": "CN(c1nccc(-c2cnn3ncccc23)n1)C1CC1", "observed": "binding", "concentration": "1 µM", "remaining binding": "100%"}
{"Structure (SMILES)": "COc1cnc(Nc2cccc(S(N)(=O)=O)c2)nc1N1CCN(c2ccccc2)CC1", "observed": "binding", "method": "competition with immobilised ligand", "concentration": "1 µM", "remaining binding": "95%"}
{"Structure (SMILES)": "Nc1ncc2c(n1)-c1c([nH]c3ccc(C#CC4CC4)cc13)CCCC2", "observed": "binding", "method": "competition with immobilised ligand", "concentration": "1 µM", "remaining binding": "84%"}
{"Structure (SMILES)": "CN(C)c1ncc(F)c(-c2cnn3ncccc23)n1", "observed": "binding", "concentration": "1 µM", "remaining binding": "77%"}
{"Structure (SMILES)": "CS(=O)(=O)N1CCCC(NC(=O)[C@H](CCC2CCCCC2)NC(=O)c2ccc(CNC(=O)c3cnc4ccccn34)cc2)C1 (stereo partly shown)", "observed": "cell-free assay", "method": "competition with immobilised ligand", "concentration": "0.1 µM", "remaining binding": "98%"}
{"Structure (SMILES)": "C=CC(=O)N1CCC(C(=O)NCC(=O)N2CCN(c3nc(-c4cnc(N)nc4C(F)F)nc(N4CCOCC4)n3)CC2)CC1", "observed": "binding", "method": "competition with immobilised ligand", "concentration": "1 µM", "remaining binding": "65%"}
{"Structure (SMILES)": "C[C@H]1CCN(c2nccc(-c3cnn4ncccc34)n2)C1", "observed": "binding", "concentration": "1 µM", "remaining binding": "85%"}
{"Structure (SMILES)": "O=C(NCCCN1CCOCC1)c1ccc(Nc2nccc(-c3cc4ccccc4s3)n2)cc1", "observed": "binding", "method": "competition with immobilised ligand", "concentration": "1 µM", "remaining binding": "18%"}
{"Structure (SMILES)": "Cc1cnn2ncc(-c3ccnc(N(C)C)n3)c2c1", "observed": "binding", "concentration": "1 µM", "remaining binding": "80%"}
{"Structure (SMILES)": "C[C@@H]1CN(c2cc(-c3n[nH]c4ccc(OC5(C)CC5)cc34)ncn2)C[C@H](C)O1", "observed": "cell-free assay", "method": "competition with immobilised ligand", "concentration": "0.1 µM", "remaining binding": "91%"}
{"Structure (SMILES)": "N[C@@H]1CCN(c2nccc(-c3cnn4ncccc34)n2)C1", "observed": "binding", "concentration": "1 µM", "remaining binding": "52%"}
{"Structure (SMILES)": "O=C(NC[C@@H]1[C@H]2CN(C(=O)OCc3cc(C(F)(F)F)cc(C(F)(F)F)c3)C[C@@H]12)c1ccc2[nH]nnc2c1", "observed": "cell-free assay", "method": "competition with immobilised ligand", "concentration": "1 µM", "remaining binding": "100%"}
{"Structure (SMILES)": "CN(C)c1nccc(-c2cnc3ncccn23)n1", "observed": "binding", "concentration": "1 µM", "remaining binding": "45%"}
{"Structure (SMILES)": "O=C(Nc1c[nH]nc1C(=O)NC1CCNCC1)c1cc(F)cc(F)c1", "observed": "binding", "method": "competition with immobilised ligand", "concentration": "1 µM", "remaining binding": "100%"}
